Calls of active or inactive are those of the source. No cut-off for these calls is given here. Bridge positions count the residues as written; N and C are the ends. Square brackets hold non-standard residues; d marks the D form. Peptide text beside a SMILES is read from it. ΔPro = O=C(O)[C@@H]1C=CCN1; Mpa = O=C(O)CCS
How the values were obtained:
[1] = system: Rattus norvegicus; test: Induction in blood pressure in rat after single intravenous bolus injection; assay type: functional
Summary of the method: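 Pressor assay in anesthetized male rats following the U.S. Pharmacopeia procedure. Specific activity obtained by the Schild four-point design against the U.S.P. posterior pituitary reference standard; results in units/mg on anhydrous peptide weight.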

[2] = system: Gallus gallus; test: Reduction in vasomotor depression in chicken after single intravenous bolus injection; assay type: functional
Summary of the method: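 Avian vasodepressor assay in conscious chickens (Coon method per U.S. Pharmacopeia, modified by Munsick et al.). Four-point Schild design against the U.S.P. posterior pituitary reference standard; results in units/mg on anhydrous weight.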

[3] = species on record: Rattus norvegicus; test: Induction in uterus contraction in isolated rat uterine horns in vitro
[4] = system: Rattus norvegicus; test: Antidiuretic effect in Brattleboro rat assessed as maximal depressions of urine flow after single intravenous bolus injection; assay type: functional
[5] = system: Rattus norvegicus; test: Increase in urine osmolality in Sprague-Dawley rat measured per liter at 1.6 x 10^-12 mol, single intravenous bolus injection (reference value: 200 mosm)
[6] = system: Rattus norvegicus; test: Decrease in glomerular filtration rate in Sprague-Dawley rat at 1.6 x 10^-11 mol, single intravenous bolus injection; assay type: functional, organism-based; settings: in the assay text read “1.6 x 10^-12 mol” for “1.6 x 10^-11 mol”
Summary of the method: (§1)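 Renal clearance in six male Sprague-Dawley rats, 250–275 g, under Inactin (10 mg/100 g ip), hydrated to 8% body weight with 2% ethanol/0.5% glucose. Infusion of 3% inulin, 1% mannitol, 0.6% NaCl, 2% alcohol at about 10 mL/h; 60 min equilibration; body temperature 37 °C. Urine volume determined gravimetrically, GFR from inulin (anthrone method), Na/K by flame photometry.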

[7] = system: Rattus norvegicus; test: Reduction in urine flow in Sprague-Dawley rat at 1.6 x 10^-11 mol, single intravenous bolus injection; assay type: functional, organism-based; settings: in the assay text read “1.6 x 10^-12 mol” for “1.6 x 10^-11 mol”; summary of the method: as §1
[8] = system: Rattus norvegicus; test: Reduction in fractional excretion of sodium in Sprague-Dawley rat at 1.6 x 10^-11 mol, single intravenous bolus injection; assay type: functional, organism-based; settings: in the assay text read “1.6 x 10^-12 mol” for “1.6 x 10^-11 mol”; summary of the method: as §1
[9] = system: Rattus norvegicus; test: Induction in blood pressure in rat at 1.6 x 10^-12 mol, single intravenous bolus injection; assay type: functional, organism-based
Summary of the method: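 Hydrated, Inactin-anesthetized male Sprague-Dawley rats with carotid artery cannulated; arterial pressure recorded on a physiograph after a single intravenous bolus of 1.6×10^-12 mol (21 microunits).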

[10] = system: Rattus norvegicus; test: Reduction in fractional excretion of sodium in Sprague-Dawley rat at 4.2 x 10^-11 mol, single intravenous bolus injection; assay type: functional, organism-based
Summary of the method: (§2)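 Six male Sprague-Dawley rats (250–275 g), Inactin 10 mg/100 g i.p., hydrated to 8% body weight; carotid, jugular and bladder cannulated, 37 °C. Inulin/mannitol/NaCl infusion (300 mosm) ~10 mL/h, 60 min equilibration. Blood pressure from the carotid; urine volume weighed, four postinjection samples; GFR from inulin (anthrone); sodium by flame photometry.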

[11] = system: Rattus norvegicus; test: Reduction in urine flow in Sprague-Dawley rat at 4.2 x 10^-11 mol, single intravenous bolus injection; assay type: functional, organism-based; summary of the method: as §2
[12] = system: Rattus norvegicus; test: Decrease in glomerular filtration rate in Sprague-Dawley rat at 1.6 x 10^-12 mol, single intravenous bolus injection
[13] = system: Rattus norvegicus; test: Induction in blood pressure in rat at 4.2 x 10^-11 mol, single intravenous bolus injection; assay type: functional, organism-based; summary of the method: as §2
[14] = system: Rattus norvegicus; test: Increase in urine osmolality in Sprague-Dawley rat measured per liter at 4.2 x 10^-11 mol, single intravenous bolus injection (reference value: 200 mosm); assay type: functional

N=C(N)NCCC[C@H](NC(=O)[C@@H]1C=CCN1C(=O)[C@@H]1CSSCCC(=O)N[C@@H](Cc2ccc(O)cc2)C(=O)N[C@@H](Cc2ccccc2)C(=O)N[C@@H](CCC(N)=O)C(=O)N[C@@H](CC(N)=O)C(=O)N1)C(=O)NCC(N)=O
Activity [1]: 240 U/mg
Activity [2]: 345 U/mg
Activity [3]: 69 U/mg
Activity [4]: 4134 U/mg

N=C(N)NCCCC(NC(=O)[C@@H]1CCCN1C(=O)[C@@H]1CSSCCC(=O)N[C@@H](Cc2ccc(O)cc2)C(=O)N[C@@H](Cc2ccccc2)C(=O)N[C@@H](CCC(N)=O)C(=O)N[C@@H](CC(N)=O)C(=O)N1)C(=O)NCC(N)=O (single isomer, unassigned) [DESMOPRESSIN]
Activity [1]: 395 U/mg
Activity [2]: 160 U/mg
Activity [3]: 29 U/mg
Activity [4]: 1400 U/mg

N=C(N)NCCC[C@H](NC(=O)[C@@H]1C=CCN1C(=O)[C@@H]1CSSCCC(=O)N[C@@H](Cc2ccccc2)C(=O)N[C@@H](Cc2ccccc2)C(=O)N[C@@H](CCC(N)=O)C(=O)N[C@@H](CC(N)=O)C(=O)N1)C(=O)NCC(N)=O ([Mpa]FFQNC[ΔPro]RG-NH2; disulfide 1-6)
Activity [5]: 700 milliosmole
inhibition [6]: Active
Activity [2]: 2.9 U/mg
Activity [3]: 6 U/mg
Activity [4]: 13000 U/mg
inhibition [7]: Active
inhibition [8]: Active
Activity [9]: inactive

N=C(N)NCCC[C@H](NC(=O)[C@@H]1CCCN1C(=O)[C@@H]1CSSCCC(=O)N[C@@H](Cc2ccccc2)C(=O)N[C@@H](Cc2ccccc2)C(=O)N[C@@H](CCC(N)=O)C(=O)N[C@@H](CC(N)=O)C(=O)N1)C(=O)NCC(N)=O ([Mpa]FFQNCPRG-NH2; disulfide 1-6)
Activity [1]: 29 U/mg
Activity [2]: <1 U/mg
Activity [3]: 0.3 U/mg
Activity [4]: 810 U/mg

N=C(N)NCCC[C@H](NC(=O)[C@@H]1CCCN1C(=O)[C@@H]1CSSC[C@H](N)C(=O)N[C@@H](Cc2ccc(O)cc2)C(=O)N[C@@H](Cc2ccccc2)C(=O)N[C@@H](CCC(N)=O)C(=O)N[C@@H](CC(N)=O)C(=O)N1)C(=O)NCC(N)=O [VASOPRESSIN]
Activity [1]: 487 U/mg
inhibition [10]: Active
inhibition [11]: Active
Activity [2]: 100 U/mg
Activity [3]: 12 U/mg
inhibition [12]: Active
Activity [4]: 503 U/mg
Activity [13]: Active
Activity [14]: 700 milliosmole

Reference: ChEMBL document CHEMBL3244069, “Synthesis and biological activities of arginine-vasopressin analogues designed from a conformation-activity approach” (1979)
